Source: ChEMBL document CHEMBL4011643, “Triaryl Benzimidazoles as a New Class of Antibacterial Agents against Resistant Pathogenic Microorganisms” (J Med Chem, 2017)
Values after ≈ are worked out from the molar mass of the structure shown.

Experiments:
Enterococcus faecium = experiment: Antibacterial activity against vancomycin-resistant Enterococcus faecium NCTC 12204 after 20 hrs by broth microdilution method; type: functional; details: NCTC 12204, 20 h
In short: (§1)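 Broth microdilution in Tryptic Soy Broth; growth read as OD600 after 20 h. MIC taken as the lowest drug concentration giving OD600 below 0.1. Run in triplicate.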

Staphylococcus aureus [1] = experiment: Antibacterial activity against methicillin-resistant Staphylococcus aureus MRSA252 after 20 hrs by broth microdilution method; type: functional; details: MRSA252, 20 h; in short: as §1
Enterococcus faecalis [2] = experiment: Antibacterial activity against vancomycin-sensitive Enterococcus faecalis NCTC 775 after 20 hrs by broth microdilution method; type: functional; details: NCTC 775, 20 h
In short: (§2)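 Broth microdilution in Tryptic Soy Broth, done in triplicate. Growth was read as OD600 after 20 h. MIC is the lowest drug concentration giving OD600 below 0.1.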

Staphylococcus aureus [3] = experiment: Antibacterial activity against methicillin-resistant Staphylococcus aureus EMRSA-15 after 20 hrs by broth microdilution method; type: functional; details: EMRSA-15, 20 h; in short: as §1
Staphylococcus aureus [4] = experiment: Antibacterial activity against methicillin-sensitive Staphylococcus aureus ATCC 9144 after 20 hrs by broth microdilution method; type: functional; details: ATCC 9144, 20 h; in short: as §2
Enterococcus faecalis [5] = experiment: Antibacterial activity against vancomycin-resistant Enterococcus faecalis NCTC 12201 after 20 hrs by broth microdilution method; type: functional; details: NCTC 12201, 20 h; in short: as §1
Klebsiella pneumoniae [6] = experiment: Antibacterial activity against Klebsiella pneumoniae M6 after 20 hrs by broth microdilution method; type: functional; details: M6, 20 h; in short: as §2
Klebsiella pneumoniae [7] = experiment: Antibacterial activity against Klebsiella pneumoniae NCTC 13368 after 20 hrs in the presence of PMBN by broth microdilution method; type: functional; details: NCTC 13368, 20 h; in short: as §2
Acinetobacter baumannii [8] = experiment: Antibacterial activity against Acinetobacter baumannii AYE after 20 hrs in the presence of PMBN by broth microdilution method; type: functional; in short: as §2
Acinetobacter baumannii [9] = experiment: Antibacterial activity against Acinetobacter baumannii ATCC 17978 after 20 hrs in the presence of PMBN by broth microdilution method; type: functional; details: ATCC 17978, 20 h; in short: as §2
Klebsiella pneumoniae [10] = experiment: Antibacterial activity against Klebsiella pneumoniae NCTC 13368 after 20 hrs by broth microdilution method; type: functional; details: NCTC 13368, 20 h; in short: as §2
Acinetobacter baumannii [11] = experiment: Antibacterial activity against Acinetobacter baumannii ATCC 17978 after 20 hrs by broth microdilution method; type: functional; details: ATCC 17978, 20 h; in short: as §2
Pseudomonas aeruginosa [12] = experiment: Antibacterial activity against Pseudomonas aeruginosa NCTC 13437 after 20 hrs by broth microdilution method; type: functional; details: NCTC 13437, 20 h; in short: as §2
Acinetobacter baumannii [13] = experiment: Antibacterial activity against Acinetobacter baumannii AYE after 20 hrs by broth microdilution method; type: functional; in short: as §2
Pseudomonas aeruginosa [14] = experiment: Antibacterial activity against Pseudomonas aeruginosa PAO1 after 20 hrs by broth microdilution method; type: functional; details: PAO1, 20 h; in short: as §2
Klebsiella pneumoniae [15] = experiment: Antibacterial activity against Klebsiella pneumoniae M6 after 20 hrs in the presence of PMBN by broth microdilution method; type: functional; details: M6, 20 h; in short: as §2
Acinetobacter baumannii [16] = experiment: Antibacterial activity against Acinetobacter baumannii ATCC 17978 after 20 hrs in the presence of Pa-beta-N and magnesium ions by broth microdilution method; type: functional; details: ATCC 17978, 20 h; in short: as §2
Pseudomonas aeruginosa [17] = experiment: Antibacterial activity against Pseudomonas aeruginosa PAO1 after 20 hrs in the presence of PMBN by broth microdilution method; type: functional; details: PAO1, 20 h; in short: as §2
Klebsiella pneumoniae [18] = experiment: Antibacterial activity against Klebsiella pneumoniae M6 after 20 hrs in the presence of Pa-beta-N and magnesium ions by broth microdilution method; type: functional; details: M6, 20 h; in short: as §2
[19] = Cytotoxicity against human HeLa cells assessed as cell viability at 25 uM after 24 hrs by MTT assay; type: cell-based; details: read-out: Activity
In short: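 HeLa cells, 10000 per well, were grown at 37 °C in 5% CO2 and allowed to settle for 24 h. Compound was then added in triplicate for 24 h of continuous exposure. Viability was read by MTT colorimetry, with absorbance at 570 nm.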

Acinetobacter baumannii [20] = experiment: Antibacterial activity against Acinetobacter baumannii AYE after 20 hrs in the presence of Pa-beta-N and magnesium ions by broth microdilution method; type: functional; in short: as §2
Pseudomonas aeruginosa [21] = experiment: Antibacterial activity against Pseudomonas aeruginosa NCTC 13437 after 20 hrs in the presence of PMBN by broth microdilution method; type: functional; details: NCTC 13437, 20 h; in short: as §2
Pseudomonas aeruginosa [22] = experiment: Antibacterial activity against Pseudomonas aeruginosa PAO1 after 20 hrs in the presence of Pa-beta-N and magnesium ions by broth microdilution method; type: functional; details: PAO1, 20 h; in short: as §2
Pseudomonas aeruginosa [23] = experiment: Antibacterial activity against Pseudomonas aeruginosa NCTC 13437 after 20 hrs in the presence of Pa-beta-N and magnesium ions by broth microdilution method; type: functional; details: NCTC 13437, 20 h; in short: as §2
Klebsiella pneumoniae [24] = experiment: Antibacterial activity against Klebsiella pneumoniae NCTC 13368 after 20 hrs in the presence of Pa-beta-N and magnesium ions by broth microdilution method; type: functional; details: NCTC 13368, 20 h; in short: as §2

## CC1(C)S[C@@H]2[C@H](NC(=O)[C@H](N)c3ccc(O)cc3)C(=O)N2[C@H]1C(=O)O [AMOXICILLIN]
Enterococcus faecium
  MIC: 16 µg/mL (≈ 43.8 µM)
Staphylococcus aureus [1]
  MIC: > 128 µg/mL
Enterococcus faecalis [2]
  MIC: 0.5 µg/mL (≈ 1.37 µM)
Staphylococcus aureus [3]
  MIC: 128 µg/mL (≈ 350 µM)
Staphylococcus aureus [4]
  MIC: 1 µg/mL (≈ 2.74 µM)
Enterococcus faecalis [5]
  MIC: 0.5 µg/mL (≈ 1.37 µM)

## Cc1nc2ccc(C(=O)Nc3cccc(-c4ccc(-n5c(C)nc6cc(C(=O)NCCCN7CCN(C)CC7)ccc65)nc4)c3)cc2[nH]1
Klebsiella pneumoniae [6]
  MIC: > 32 µg/mL
Klebsiella pneumoniae [7]
  MIC: > 32 µg/mL
Enterococcus faecium
  MIC: > 128 µg/mL
Acinetobacter baumannii [8]
  MIC: > 32 µg/mL
Acinetobacter baumannii [9]
  MIC: > 32 µg/mL
Staphylococcus aureus [1]
  MIC: > 32 µg/mL
Klebsiella pneumoniae [10]
  MIC: > 32 µg/mL
Acinetobacter baumannii [11]
  MIC: > 32 µg/mL
Pseudomonas aeruginosa [12]
  MIC: > 32 µg/mL
Enterococcus faecalis [2]
  MIC: > 128 µg/mL
Acinetobacter baumannii [13]
  MIC: > 32 µg/mL
Pseudomonas aeruginosa [14]
  MIC: > 32 µg/mL
Klebsiella pneumoniae [15]
  MIC: > 32 µg/mL
Acinetobacter baumannii [16]
  MIC: > 32 µg/mL
Pseudomonas aeruginosa [17]
  MIC: > 32 µg/mL
Klebsiella pneumoniae [18]
  MIC: > 32 µg/mL
[19]
  viability at 24 h, 25 µM: > 98%
Staphylococcus aureus [3]
  MIC: > 128 µg/mL
Acinetobacter baumannii [20]
  MIC: > 32 µg/mL
Staphylococcus aureus [4]
  MIC: 16 µg/mL (≈ 24.9 µM)
Pseudomonas aeruginosa [21]
  MIC: > 32 µg/mL
Pseudomonas aeruginosa [22]
  MIC: > 32 µg/mL
Pseudomonas aeruginosa [23]
  MIC: > 32 µg/mL
Enterococcus faecalis [5]
  MIC: 64 µg/mL (≈ 99.7 µM)
Klebsiella pneumoniae [24]
  MIC: > 32 µg/mL

## Cc1nc2ccc(C(=O)Nc3cccc(-c4ccc(-n5c(C)nc6cc(C(=O)NCCCN7CCCC7)ccc65)nc4)c3)cc2[nH]1
Staphylococcus aureus [3]
  MIC: > 128 µg/mL
Enterococcus faecalis [5]
  MIC: > 128 µg/mL

## Cc1nc2cc(C(=O)NCCCN(C)C)ccc2n1-c1ccc(-c2cccc(NC(=O)c3ccccc3)c2)cn1
Staphylococcus aureus [3]
  MIC: > 128 µg/mL
Enterococcus faecalis [5]
  MIC: > 128 µg/mL

## CCN(CC)CCCNC(=O)c1ccc2c(c1)nc(C)n2-c1ccc(-c2cccc(NC(=O)c3ccc4nc(C)[nH]c4c3)c2)cn1
Staphylococcus aureus [3]
  MIC: > 128 µg/mL
Enterococcus faecalis [5]
  MIC: > 128 µg/mL

## COC(=O)c1ccc2c(c1)nc(C)n2-c1ccc(-c2cccc(NC(=O)c3ccc4nc(CCCN(C)C)[nH]c4c3)c2)cn1
Staphylococcus aureus [3]
  MIC: > 128 µg/mL
Enterococcus faecalis [5]
  MIC: > 128 µg/mL

## Cc1nc2ccc(C(=O)Nc3cccc(-c4ccc(-n5c(C)nc6cc(C(=O)NCCCN7CCOCC7)ccc65)nc4)c3)cc2[nH]1
Staphylococcus aureus [3]
  MIC: > 128 µg/mL
Enterococcus faecalis [5]
  MIC: > 128 µg/mL

## Cc1nc2cc(C(=O)NCCCN(C)C)ccc2n1-c1ccc(Br)cn1
Staphylococcus aureus [3]
  MIC: > 128 µg/mL
Enterococcus faecalis [5]
  MIC: > 128 µg/mL
